Assay results collected from several papers.
Protocols differ between the studies behind these lines.
Palmitoyl-protein thioesterase 1: Palmitoyl-protein thioesterase 1 (Homo sapiens, UniProt P50897)
Transmembrane protease serine 6: Transmembrane protease serine 6 (Homo sapiens, UniProt Q8IU80)

target | effect on | mode | technique | concentration | quantity | value | Structure (SMILES)
Non-receptor tyrosine-protein kinase TYK2 (TYK2, Homo sapiens, UniProt P29597) | enzyme activity | inhibitor | radiometric | 1 µM | remaining activity | 91% | CNc1ncc2c(/C=C/C(=O)N3CCC(OC)CC3)nn(Cc3cccc(C(F)(F)F)c3)c2n1
Palmitoyl-protein thioesterase 1 | enzyme activity | inhibitor |  | 125 µM | inhibition | 8.63% | NC(=O)c1c(OCc2c(F)cc(Br)cc2F)nsc1NC(=O)NCCCCN1CCCC1
Transmembrane protease serine 6 | enzyme activity | inhibitor |  | 0.1 µM | remaining activity | 8% | N=C(N)NCCC[C@H](NC(=O)[C@H](Cc1ccc(OCc2ccccc2)cc1)NC(=O)[C@H](Cc1cscn1)NC(=O)CCc1ccccc1)C(=O)c1nc2ccccc2s1
Serine/threonine-protein kinase PRP4 homolog (PRPF4B, Homo sapiens, UniProt Q13523) | binding |  | competition with immobilised ligand | 1 µM | remaining binding | 84% | C=CC(=O)N1CCC(COCC(=O)N2CCN(c3nc(-c4cnc(N)nc4C(F)F)nc(N4CCOC[C@@H]4C)n3)CC2)CC1
Epidermal growth factor receptor (EGFR, Homo sapiens, UniProt P00533, L858R) | binding |  | competition with immobilised ligand | 1 µM | remaining binding | 100% | Cc1cc([C@@H](C)Nc2ccccc2C(=O)O)c2nc(N3CCC(F)(F)CC3)c(C#N)c(=O)n2c1
Transmembrane protease serine 6 | enzyme activity | inhibitor |  | 0.1 µM | remaining activity | 77% | N=C(N)NCCC[C@H](NC(=O)[C@H](CC1CC1)NC(=O)[C@H](Cc1cscn1)NC(=O)CCc1ccccc1)C(=O)c1nc2ccccc2s1
Epidermal growth factor receptor (EGFR, Homo sapiens, UniProt P00533) | enzyme activity | inhibitor |  | 1 µM | remaining activity | 93% | COc1cc(-c2cncc3c2CN(C)Cc2cc(N4CCNCC4)ccc2-3)cc(OC)c1OC
Palmitoyl-protein thioesterase 1 | enzyme activity | inhibitor |  | 625 µM | inhibition | 29.3% | O=C1C=C2CC3(O)COc4cc(O)ccc4C3=C2C=C1O (stereo not drawn)
Transmembrane protease serine 6 | enzyme activity | inhibitor |  | 0.1 µM | remaining activity | 2% | N=C(N)NCCC[C@H](NC(=O)[C@H](CCc1ccccc1)NC(=O)[C@H](Cc1cscn1)NC(=O)CCc1ccccc1)C(=O)c1nc2ccccc2s1
